Key:
[1] = tested on: Homo sapiens; test: Toxicity in healthy human assessed as occurrence of clinically relevant changes in vital signs at 10 to 80 mg, po administered as single ascending doses during 10 hrs overnight fasting state; assay type: organism-based; conditions: in vivo
Method in brief: (§1)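 Healthy Caucasian men received single ascending doses (10–40 mg solution, 80 mg tablets) or 3-day daily tablet courses, all fasting, with randomized placebo controls. Supine blood pressure, heart rate and resting 12-lead ECG were recorded before and after dosing.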

[2] = tested on: Homo sapiens; test: Toxicity in healthy human assessed as occurrence of clinically relevant changes in vital signs at 80 mg, po administered daily for 3 days as four 20-mg immediate-release tablets during 10 hrs overnight fasting state; assay type: organism-based; conditions: in vivo; method in brief: as §1
[3] = tested on: Homo sapiens; test: Toxicity in healthy human assessed as occurrence of changes in electrocardiogram parameters at 80 mg, po administered daily for 3 days as four 20-mg immediate-release tablets during 10 hrs overnight fasting state; assay type: organism-based; conditions: in vivo; method in brief: as §1
[4] = tested on: Homo sapiens; test: Toxicity in healthy human assessed as increase in glutamate dehydrogenase level at 80 mg, po administered daily for 3 days as four 20-mg immediate-release tablets during 10 hrs overnight fasting state measured after 24 hrs last post treatment; assay type: organism-based; conditions: in vivo
[5] = tested on: Homo sapiens; test: Toxicity in healthy human assessed as decrease in alanine aminotransferase level at 80 mg, po administered daily for 3 days as four 20-mg immediate-release tablets during 10 hrs overnight fasting state measured after 2 days last post treatment; assay type: organism-based; conditions: in vivo, 48 h
[6] = Cmax in healthy human plasma at 10 mg, po administered as single ascending doses as solution during 10 hrs overnight fasting state; assay type: ADME, organism-based; design: dose 10 mg, route oral
Method in brief: (§2)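 Healthy Caucasian male volunteers, single oral dose with 240 ml water after a 10-h overnight fast. Heparinised venous blood was drawn predose and at 0.25–14 h. Plasma was stored frozen. Parent drug and metabolites M1–M3 were measured by LC/MS-MS (MRM, deuterated internal standard). Noncompartmental analysis gave Cmax observed, t1/2 = 0.693/kel (terminal regression) and MRT = AUMC/AUC. Values are geometric means.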

[7] = Tmax in healthy human plasma at 10 mg, po administered as single ascending doses as solution during 10 hrs overnight fasting state; assay type: ADME, organism-based
Method in brief: (§3)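 Healthy Caucasian male volunteers, randomized within each dose group against placebo, given a single oral solution with 240 ml water after a 10-h overnight fast. Plasma sampled predose and at 0.25–14 h, quantified by LC/MS-MS (MRM, deuterated internal standard). Tmax read directly from individual noncompartmental concentration–time data.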

[8] = Mean residence time in healthy human at 10 mg, po administered as single ascending doses as solution during 10 hrs overnight fasting state; assay type: ADME, organism-based; conditions: in vivo; method in brief: as §2
[9] = Tmax in healthy human plasma at 20 mg, po administered as single ascending doses as solution during 10 hrs overnight fasting state; assay type: ADME, organism-based; method in brief: as §3
[10] = AUC in healthy human plasma at 30 mg, po administered as single ascending doses as solution during 10 hrs overnight fasting state; assay type: ADME, organism-based; design: time < 10 hr, dose 30 mg, route oral
Method in brief: (§4)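 Single ascending oral doses in healthy Caucasian men, given fasted (10-h overnight) with 240 ml water: 10, 20, 30 or 40 mg as oral solution, or 80 mg as IR tablets. Parent plasma levels by LC/MS-MS over 0.25–14 h. Noncompartmental analysis: kel by terminal-phase least-squares regression, AUC extrapolated to infinity, CL/F = dose/AUC, V/F = CL/F÷kel.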

[11] = Tmax in healthy human plasma at 30 mg, po administered as single ascending doses as solution during 10 hrs overnight fasting state; assay type: ADME, organism-based; method in brief: as §3
[12] = Apparent oral clearance in healthy human at 30 mg, po administered as single ascending doses as solution during 10 hrs overnight fasting state; assay type: ADME, organism-based; conditions: in vivo; method in brief: as §4
[13] = AUC in healthy human plasma at 40 mg, po administered as single ascending doses as solution during 10 hrs overnight fasting state; assay type: ADME, organism-based; design: time < 10 hr, dose 40 mg, route oral; method in brief: as §4
[14] = Tmax in healthy human plasma at 40 mg, po administered as single ascending doses as solution during 10 hrs overnight fasting state; assay type: ADME, organism-based; method in brief: as §3
[15] = Mean residence time in healthy human at 40 mg, po administered as single ascending doses as solution during 10 hrs overnight fasting state; assay type: ADME, organism-based; conditions: in vivo; method in brief: as §2
[16] = Apparent volume of distribution with respect to the bioavailability in healthy human at 40 mg, po administered as single ascending doses as solution during 10 hrs overnight fasting state; assay type: ADME, organism-based; conditions: in vivo, read-out: Vc/F; method in brief: as §4
[17] = Cmax in healthy human plasma at 80 mg, po administered as single immediate release tablets during 10 hrs overnight fasting state; assay type: ADME, organism-based; design: dose 80 mg, route oral; method in brief: as §2
[18] = AUC in healthy human plasma at 80 mg, po administered as single immediate release tablets during 10 hrs overnight fasting state; assay type: ADME, organism-based; design: dose 80 mg, time < 10 hr, route oral; method in brief: as §4
[19] = Cmax in healthy human plasma at 40 mg, po administered as two 20 mg immediate release tablets daily for 3 days during 10 hrs overnight fasting state measured after 1 day; assay type: ADME, organism-based; design: dose 40 mg, route oral
Method in brief: (§5)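 Healthy Caucasian males took tablets once daily for 3 days with 240 ml water after a 10-h fast. Heparinised blood was drawn predose and at 0.25–14 h after the first and last doses. Plasma parent drug and metabolites M1–M3 were measured by LC/MS-MS (MRM, deuterated internal standard). Noncompartmental analysis gave Cmax observed, t1/2 = 0.693/kel and MRT = AUMC/AUC. Values are geometric means.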

[20] = Tmax in healthy human plasma at 40 mg, po administered as two 20 mg immediate release tablets daily for 3 days during 10 hrs overnight fasting state measured after 3 day; assay type: ADME, organism-based
Method in brief: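 Healthy Caucasian men (8 active, 4 placebo per dose) dosed with tablets daily for 3 days after 10-h fast. Lithium-heparin plasma sampled predose and 0.25–14 h after day-1 and day-3 doses, stored frozen. Parent and M1–M3 quantified by LC/MS-MS in positive-ion MRM. Tmax taken directly from observed individual data.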

[21] = Mean residence time in healthy human at 40 mg, po administered as two 20 mg immediate release tablets daily for 3 days during 10 hrs overnight fasting state measured after 3 day; assay type: ADME, organism-based; conditions: in vivo; method in brief: as §5
[22] = tested on: Plasma; test: Ratio of Cmax in healthy human plasma at 40 mg, po administered as two 20 mg immediate release tablets daily for 3 days during 10 hrs overnight fasting state measured after 1 day to Cmax in healthy human plasma at 40 mg, po administered as two 20 mg immediate release tablets daily for 3 days during 10 hrs overnight fasting state measured after 3 day; assay type: ADME, organism-based; conditions: in vivo
Method in brief: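 Healthy Caucasian men took tablets daily for 3 days with 240 ml water after 10-h fast. Plasma sampled 0.25–14 h after first and last doses, artemisone measured by LC/MS-MS. Accumulation ratio is Cmax or AUC0-∞ after last dose divided by that after first dose. Noncompartmental analysis, geometric means with 95% CI.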

[23] = Cmax in healthy human plasma at 80 mg, po administered as four 20 mg immediate release tablets daily for 3 days during 10 hrs overnight fasting state measured after 1 day; assay type: ADME, organism-based; design: dose 80 mg, route oral; method in brief: as §5
[24] = AUC in healthy human plasma at 80 mg, po administered as four 20 mg immediate release tablets daily for 3 days during 10 hrs overnight fasting state measured after 1 day; assay type: ADME, organism-based; design: dose 80 mg, time < 10 hr, route oral
Method in brief: (§6)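 Healthy Caucasian males took 40 mg (2×20-mg IR tablets) or 80 mg (4 tablets) orally daily for 3 days after a 10-h fast. Plasma parent drug was measured by LC/MS-MS from predose to 14 h after the first and third doses. Noncompartmental analysis: AUC by log-linear trapezoid extrapolated via kel, CL/F = dose/AUC, V/F = CL/F÷kel, geometric means.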

[25] = Mean residence time in healthy human at 80 mg, po administered as four 20 mg immediate release tablets daily for 3 days during 10 hrs overnight fasting state measured after 1 day; assay type: ADME, organism-based; conditions: in vivo; method in brief: as §5
[26] = Apparent volume of distribution with respect to the bioavailability in healthy human at 80 mg, po administered as four 20 mg immediate release tablets daily for 3 days during 10 hrs overnight fasting state measured after 3 day; assay type: ADME, organism-based; conditions: in vivo, read-out: Vc/F; method in brief: as §6

With `C[C@H]1[C@H](N2CCS(=O)(=O)CC2)O[C@@H]2O[C@@]3(C)CC[C@H]4[C@H](C)CC[C@@H]1[C@@]24OO3` [ARTEMIFONE] the Activity [1] was “Non-toxic”, the Activity [2] was “Non-toxic” and the Activity [3] was “Non-toxic”. The Activity [4] was “Non-toxic”, the Activity [5] was “Non-toxic” and the Cmax [6] was 0.04 µg/mL. It also gave a Tmax [7] of 15 min, an MRT [8] of 58.8 min and a Tmax [9] of 30 min. The AUC at 10 h [10] was 0.0718 µg·h/mL, the Tmax [11] was 30 min and the CL/F [12] was 6960 mL/min. The AUC at 10 h [13] was 0.118 µg·h/mL, the Tmax [14] was 37.5 min and the MRT [15] was 143 min. For the same molecule, the Vd/F [16] was 22.2 L/kg, the Cmax [17] was 0.14 µg/mL and the AUC at 10 h [18] was 0.282 µg·h/mL. For the same molecule, the Cmax [19] was 0.0964 µg/mL, the Tmax [20] was 67.8 min and the MRT [21] was 224 min. The Ratio [22] was 98.5%, the Cmax [23] was 0.155 µg/mL and the AUC at 10 h [24] was 0.343 µg·h/mL. For the same molecule, the MRT [25] was 198 min and the Vd/F [26] was 13.7 L/kg.

— ChEMBL document CHEMBL1671864, “First assessment in humans of the safety, tolerability, pharmacokinetics, and ex vivo pharmacodynamic antimalarial activity of the new artemisinin derivative artemisone” (Antimicrob Agents Chemother, 2008)
